Measurements taken from PubChem BioAssay AID493227 (Broad Institute, 2011).
Several values for one entry are separate records, joined by “and”; a condition that tells them apart may be missing. Equal values may be shown once. Activity calls are given as the source filed them.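 How the source made its calls: active means fitted curve reaches 40% activation at a dose no higher than the top dose validly tested; inconclusive means flat curve between 30 and 70% activation, or poor fit; inactive means the rest, including signal moving against the expected rise.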

Key:
[1] = HRE-luciferase activation in U2OS cells, dose response, cell-based, luminescence, U2OS HRE-luc, dry powder, set 8 (AID 493227); settings: U2OS HRE-luciferase reporter, luminescence, HIF activation; at 38 µM (top of the series)
In short: (§1)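 System: human U2OS osteosarcoma cells stably carrying 3×HRE-luciferase reporter; buffer or medium: phenol red-free DMEM with 10% FBS, no hygromycin; doses: 8-point series in 3-fold steps; times: 24 h plating, 24 h compound treatment; technique: Steady-Glo luminescence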

[2] = test system: U2OS HRE-luciferase reporter, luminescence, HIF activation; experiment: as above
In short: as §1

Structure (SMILES) | activation [1] | AC40 [2]
O=C(c1cc(-c2ccccc2)on1)N1CCc2cccnc21 | -1.93% (inactive) | 
CC1CN(Cc2ccc(O)c3ncccc23)CC(C)O1 (stereo not drawn) |  | 36.6 µM
N#CC1(c2ccccc2)CCN(Cc2ccc(O)c3ncccc23)CC1 |  | 14.5 µM
c1ccc(-c2nnc(-c3ccccn3)nc2NCC2CC2)cc1 |  | 2.77 µM
c1ccc(-c2cnc(Nc3nc(-c4ccccn4)nnc3-c3ccccc3)s2)cc1 |  | 10.7 µM
O=C(Nc1nc(-c2ccccc2)cs1)c1cc(-c2ccccc2)on1 | -11.1% (inactive) | 
OCC1CCN(Cc2ccc(O)c3ncccc23)CC1 |  | 15.9 µM
COc1cccc(CNc2nc(-c3ccccn3)nnc2-c2ccccc2)c1 |  | 1.31 µM
c1ccc(-c2nnc(-c3ccccn3)nc2NCCCN2CCOCC2)cc1 |  | 3.61 µM
O=C(NCc1ccccc1)c1cc(-c2ccccc2)on1 |  | > 38 µM (inactive)
O=C(NCC1CC1)c1cc(-c2ccccc2)on1 |  | 1.5 µM
c1ccc(-c2csc(Nc3nc(-c4ccccn4)nnc3-c3ccccc3)n2)cc1 |  | 13.9 µM
c1ccc(-c2nnc(-c3ccccn3)nc2Nc2cnc3ccccc3n2)cc1 |  | 3.83 µM
Cc1ccc(NC(=O)c2cc(-c3ccccc3)on2)cn1 | -3.16% (inactive) | 
c1ccc(-c2nnc(-c3ccccn3)nc2NCc2cccnc2)cc1 |  | 3.73 µM
Cc1ccccc1CNc1nc(-c2ccccn2)nnc1-c1ccccc1 |  | 2.08 µM
c1ccc(-c2ccc(CNc3nc(-c4ccccn4)nnc3-c3ccccc3)cc2)cc1 |  | 0.379 µM
Oc1ccc(CNC2Cc3ccccc3C2)c2cccnc12 |  | 8.12 µM
c1ccc(-c2nnc(-c3ccccn3)nc2NCC2CCCCC2)cc1 |  | 1.28 µM
Cn1c(-c2ccccc2)cnc1NC(=O)c1cc(-c2ccccc2)on1 | 8.45% (inactive) | 
O=C(c1cc(-c2ccccc2)on1)N1CCN(c2ccncc2)CC1 | -11.8% (inactive) | 
c1ccc(-c2nnc(Nc3nc(-c4ccccn4)nnc3-c3ccccc3)s2)cc1 |  | 0.582 µM

Structure (SMILES) | activation [1] | AC40 [2]
O=C(c1cc(-c2ccccc2)on1)N1CCC(CO)CC1 | -18% (inactive) | 
Cc1ccccc1CNC(=O)c1cc(-c2ccccc2)on1 | 17.1% (inactive) | 
CN1CCN(c2nc(-c3ccccn3)nnc2-c2ccccc2)CC1 |  | 3.01 µM
O=C(Nc1ccc2ccccc2n1)c1cc(-c2ccccc2)on1 | -20.3% (inactive) | 
C[C@H](Nc1nc(-c2ccccn2)nnc1-c1ccccc1)C1CCCCC1 |  | 1.16 µM
c1ccc(CNc2nc(-c3ccccn3)nnc2-c2ccccc2)cc1 |  | 3.22 µM
c1ccc(-c2nnc(-c3ccccn3)nc2N2CCC(C3CCCCC3)C2)cc1 (stereo not drawn) | 2190% (inactive) | 
c1ccc(-c2nnc(-c3ccccn3)nc2N2CCC(c3ccccc3)C2)cc1 (stereo not drawn) |  | 0.509 µM
O=C(Nc1nc2ccccc2s1)c1cc(-c2ccccc2)on1 | 9.05% (inactive) | 
c1ccc(-c2nnc(-c3ccccn3)nc2N2CCN(c3ccncc3)CC2)cc1 |  | 2.35 µM
OCCCNc1nc(-c2ccccn2)nnc1-c1ccccc1 |  | 7.76 µM
Cc1ccc(CNc2nc(-c3ccccn3)nnc2-c2ccccc2)cc1C |  | 0.364 µM
O=C(NCCCN1CCOCC1)c1cc(-c2ccccc2)on1 |  | 7.62 µM
O=C(NCCCO)c1cc(-c2ccccc2)on1 |  | 5.37 µM
Cc1cccc(CNC(=O)c2cc(-c3ccccc3)on2)c1 |  | > 38 µM (inactive)
COc1ccc(CNc2nc(-c3ccccn3)nnc2-c2ccccc2)cc1 |  | 0.782 µM
CN1CCN(C(=O)c2cc(-c3ccccc3)on2)CC1 | -33.9% (inactive) | 
O=C(NCCN1CCCCC1)c1cc(-c2ccccc2)on1 |  | > 38 µM (inactive)
Cc1ccc(CNc2nc(-c3ccccn3)nnc2-c2ccccc2)cc1 |  | 1.28 µM
CN(C)CCNC(=O)c1cc(-c2ccccc2)on1 |  | > 38 µM (inactive)
CC(Nc1nc(-c2ccccn2)nnc1-c1ccccc1)c1ccccc1 (stereo not drawn) |  | 0.875 µM
Clc1cccc(CNc2nc(-c3ccccn3)nnc2-c2ccccc2)c1 |  | 0.826 µM

Structure (SMILES) | activation [1] | AC40 [2]
c1ccc(-c2nnc(-c3ccccn3)nc2NCc2ccccn2)cc1 |  | 8.01 µM
C=CCNc1nc(-c2ccccn2)nnc1-c1ccccc1 |  | 1.3 µM
c1ccc(-c2nnc(-c3ccccn3)nc2Nc2nc3ccccc3s2)cc1 |  | 2.87 µM
O=C(Nc1ncc(-c2ccccc2)o1)c1cc(-c2ccccc2)on1 | -20.6% (inactive) | 
C[C@@H](Nc1nc(-c2ccccn2)nnc1-c1ccccc1)C1CCCCC1 |  | 1.88 µM
O=C(Nc1cnc2ccccc2c1)c1cc(-c2ccccc2)on1 | 22.1% (inactive) | 
Oc1ccc(CN2CCC3CCCCC3C2)c2cccnc12 (stereo not drawn) |  | 4.8 µM
Cc1cccc(Nc2nc(-c3ccccn3)nnc2-c2ccccc2)n1 |  | 1.89 µM
c1ccc(-c2nnc(-c3ccccn3)nc2NCCc2ccccn2)cc1 |  | 3.14 µM
O=C(NCCN1CCOCC1)c1cc(-c2ccccc2)on1 |  | 8.1 µM
OCC1CCN(c2nc(-c3ccccn3)nnc2-c2ccccc2)CC1 |  | 12.1 µM
CC(C)(C)CCNC(=O)c1cc(-c2ccccc2)on1 |  | 5.03 µM
O=C(NC1CCc2ccccc2C1)c1cc(-c2ccccc2)on1 (stereo not drawn) | -11.6% (inactive) | 
O=C(c1cc(-c2ccccc2)on1)N1CCC(N2CCOCC2)CC1 | -9.31% (inactive) | 
c1ccc(-c2cccc(CNc3nc(-c4ccccn4)nnc3-c3ccccc3)c2)cc1 |  | 0.06 µM
CC(C)(C)c1ccc(CNc2nc(-c3ccccn3)nnc2-c2ccccc2)cc1 |  | 0.393 µM
CN(C)c1nc(-c2ccccn2)nnc1-c1ccccc1 |  | 6.62 µM
COc1ccccc1N1CCN(Cc2ccc(O)c3ncccc23)CC1 |  | 11.8 µM
c1ccc(-c2nnc(-c3ccccn3)nc2NCCN2CCOCC2)cc1 |  | 1.96 µM
Oc1ccc(CN2CCc3ccccc3C2)c2cccnc12 | 99.2% (inactive) | 2.32 µM
O=C(NCCCn1ccnc1)c1cc(-c2ccccc2)on1 |  | 4.16 µM
Cn1c(NC(=O)c2cc(-c3ccccc3)on2)nc2ccccc21 | 5.66% (inactive) | 

Structure (SMILES) | activation [1] | AC40 [2]
Cn1c(-c2ccccc2)cnc1Nc1nc(-c2ccccn2)nnc1-c1ccccc1 |  | 4.17 µM
Cc1ccc(Nc2nc(-c3ccccn3)nnc2-c2ccccc2)cn1 |  | 3.28 µM
c1ccc(-c2nnc(-c3ccccn3)nc2NCC2CCOCC2)cc1 |  | 5.01 µM
O=C(Nc1cn2ccccc2n1)c1cc(-c2ccccc2)on1 | -5.39% (inactive) | 
Cc1cccc(NC(=O)c2cc(-c3ccccc3)on2)n1 |  | > 38 µM (inactive)
O=C(NC1Cc2ccccc2C1)c1cc(-c2ccccc2)on1 |  | > 38 µM (inactive)
Oc1ccc(CNC2CCc3ccccc32)c2cccnc12 (stereo not drawn) |  | 13.9 µM
CC(C)(C)CCNc1nc(-c2ccccn2)nnc1-c1ccccc1 |  | 1.41 µM and 0.785 µM
Cc1ccc(CNC(=O)c2cc(-c3ccccc3)on2)cc1 | -27% (inactive) | 
O=C(Nc1ncc2ccccc2n1)c1cc(-c2ccccc2)on1 | 8.54% (inactive) | 
O=C(Nc1nnc(-c2ccccc2)s1)c1cc(-c2ccccc2)on1 | 6.25% (inactive) | 
c1ccc(CCNc2nc(-c3ccccn3)nnc2-c2ccccc2)cc1 |  | 1.35 µM
CC(C)(C)OC(=O)N1CCN(Cc2ccc(O)c3ncccc23)CC1 |  | > 38 µM (inactive)
CCCCNC(=O)c1cc(-c2ccccc2)on1 |  | 3.17 µM
O=C(c1cc(-c2ccccc2)on1)N1CCC(N2CCCC2)CC1 | -2.94% (inactive) | 
Cc1cccc(CNc2nc(-c3ccccn3)nnc2-c2ccccc2)c1 |  | 2.09 µM
Oc1ccc(CN2CCC(Cc3ccccc3)CC2)c2cccnc12 |  | 11.1 µM
C[C@@H](Nc1nc(-c2ccccn2)nnc1-c1ccccc1)c1ccccc1 |  | 1.61 µM
O=C(NCC1CCCCC1)c1cc(-c2ccccc2)on1 | 15.7% (inactive) | 
O=C(NCCCCO)c1cc(-c2ccccc2)on1 |  | 1.65 µM
c1ccc(-c2nnc(-c3ccccn3)nc2N2CCC(N3CCOCC3)CC2)cc1 |  | 2.18 µM
